Data set [1] in a line: Inhibition of His-tagged catalytic domain Trypanosoma brucei brucei PDEB1 expressed in baculovirus infected insect Sf21 cells.
Data set [2] in a line: Inhibition of His-tagged catalytic domain Trypanosoma brucei brucei PDEB2 expressed in baculovirus infected insect Sf21 cells.
The subject of data set [3] is Trypanosoma brucei brucei. Briefly: Antitrypanosomal activity against blood stream Trypanosoma brucei brucei 427 after 48 hrs by Alamar blue assay. It counts as functional, organism-based. Conditions: Trypanosoma brucei, 427, 48 h. A general note: Resazurin is reduced to fluorescent resorufin, in cell work by metabolically active cells.
A short description of data set [4]: Inhibition of His-tagged catalytic domain Trypanosoma brucei brucei PDEB1 expressed in baculovirus infected insect Sf21 cells at 100 uM. The method in brief:
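Inhibitor preincubated 10 min before substrate, final DMSO 2%, 5% or 10%. BioMol green phosphate read at 620nm. Initial-velocity change versus vehicle; mean of ≥3 independent experiments.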

A short description of data set [5]: Inhibition of His-tagged catalytic domain Trypanosoma brucei brucei PDEB1 expressed in baculovirus infected insect Sf21 cells at 10 uM. The method in brief:
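Single-concentration screen of purified His-tagged TbrPDEB1 catalytic domain (0.25 µg) at 37°C in 10 mM Tris pH 7.4, 0.2 mg/ml BSA, 10 mM MgCl2, 25 µM cAMP and excess 5'-nucleotidase. Inhibitor in DMSO (2%, 5% or 10% final) preincubated 10 min before substrate. BioMol green phosphate read-out at 620 nm; percent inhibition of initial velocity versus vehicle control.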

The test system of data set [6] is Trypanosoma brucei brucei. Briefly: Cytotoxicity against Trypanosoma brucei brucei at 100 uM.

The values below come from ChEMBL document CHEMBL1921779, “Pharmacological validation of Trypanosoma brucei phosphodiesterases B1 and B2 as druggable targets for African sleeping sickness” (J Med Chem, 2011).

Molecules are shown by their SMILES.

Broadly, the IC50 is the concentration that inhibits the measured activity by half. Higher therefore signals weaker potency. As to `COc1ccc(C2CNC(=O)C2)cc1OC1CCCC1` (stereo unspecified) [ROLIPRAM], the half-maximal inhibitory concentration (IC50) in data set [1] was more than 100 µM. Take `CCOc1cc(C(=O)Nc2c(Cl)cncc2Cl)ccc1OC`: the values for the IC50 in data set [2] and in data set [1] were 34 µM and 16.5 µM, respectively.

For orientation: EC50 means the concentration that produces a half-maximal response. A low value points to a more potent agent. By inhibition is commonly meant the percentage by which the read-out fell short of the control. Read a low inhibition as a weak effect. The molecule `COc1cc2c(cc1OC)-c1c/c(=N\c3c(C)cc(C)cc3C)n(C)c(=O)n1CC2` [TREQUINSIN] gave an EC50 in data set [3] of 5.8 µM. In data set [4], this molecule yielded an inhibition of more than 50%. Also, the IC50 in data set [2] worked out at 25.4 µM; in data set [1], 12 µM. The molecule `Cc1noc(/C(=C/c2cccc(-c3cc(C(C)(C)S(C)(=O)=O)cc4cccnc34)c2)c2ccc(S(C)(=O)=O)cc2)n1` showed an inhibition in data set [5] of more than 50%.

`CCCCOc1cc(CC2CNC(=O)N2)ccc1OC` (stereo unspecified) [RO-201724] gave a 50% inhibitory concentration (IC50) in data set [1] of more than 100 µM. With `COc1cc(Cl)c(C(=O)Nc2c(Cl)cncc2Cl)cc1OC`, the IC50 in data set [1] is more than 100 µM. Regarding `CCCCOc1cc(C(=O)Nc2c(Cl)cncc2Cl)ccc1OC`, the concentration giving a half-maximal response (EC50) in data set [3] is 17.7 µM. Further, the figures for the IC50 in data set [2] and in data set [1] were 14.3 µM and 7.7 µM, respectively. The molecule `CCOc1ccc(C(=O)Nc2c(Cl)cncc2Cl)cc1OCC` registered a half-inhibitory concentration (IC50) in data set [1] of more than 100 µM.

With `OCCN(CCO)c1nc(N2CCCCC2)c2nc(N(CCO)CCO)nc(N3CCCCC3)c2n1` [DIPYRIDAMOLE], the inhibition in data set [4] was more than 50%. This molecule also yielded an IC50 in data set [1] of 72 µM. As to `COc1cccc(Nc2c(C(N)=O)cnc3c(C)cc(S(=O)(=O)c4cccc(C(=O)N(C)C)c4)cc23)c1`, the inhibition in data set [5] is more than 50%.

Take `COc1cc2ncnc(N3CC[C@@H](Oc4cnc5ccccc5n4)C3)c2cc1OC`: the inhibition in data set [4] is more than 55%.

For the molecule `O=C(Nc1c(Cl)cncc1Cl)c1ccc(OC(F)F)c(OCC2CC2)c1` [ROFLUMILAST], the IC50 in data set [1] was more than 100 µM. For `COc1ccc(C(=O)Nc2c(Cl)cncc2Cl)cc1OC(C)C`, in data set [3], the midpoint of the response, the EC50, lay at 27.6 µM. For the same molecule, the IC50 in data set [2] and in data set [1] was more than 30 µM each time. Regarding `CS(=O)(=O)Oc1ccc2c(NC(N)=O)c(C(=O)c3ccc(Cl)cc3Cl)oc2c1`, the IC50 in data set [2] and in data set [1] was more than 10 µM in each case.

The molecule `COc1cc(C(=O)Nc2c(Cl)cncc2Cl)ccc1OC(C)=O` displayed an IC50 in data set [1] of more than 100 µM. On to `COc1ccc(C(=O)Nc2c(Cl)cncc2Cl)cc1OC`, for which the IC50 in data set [2] and in data set [1] was more than 100 µM each time. Regarding `COc1ccc(C(=O)Nc2c(Cl)cncc2Cl)cc1OCc1ccccc1`, the half-maximal effective concentration (EC50) in data set [3] came to 10.1 µM. Moreover, the 50% inhibitory concentration (IC50) in data set [2] came out at 11.2 µM; in data set [1], 12.5 µM.

`COc1ccc(C(=O)Nc2c(Cl)cncc2Cl)cc1OC1CCCC1`: in data set [3], the concentration for a half-maximal effect (EC50) stood at 9.57 µM. This molecule also returned an inhibition in data set [4] of more than 50%. Also, the IC50 in data set [2] was determined as 11.4 µM; in data set [1], 4.7 µM. `CCCOc1cc(C(=O)Nc2c(Cl)cncc2Cl)ccc1OC` displayed a concentration for a half-maximal effect (EC50) in data set [3] of 13 µM. Moreover, the figures for the IC50 in data set [2] and in data set [1] were 9.4 µM and 13.6 µM, respectively. As for `COc1ccc(C(=O)Nc2c(Cl)cncc2Cl)c(Cl)c1OC`, the IC50 in data set [1] is more than 100 µM. In turn, `COc1cc(C(=O)Nc2c(Cl)cncc2Cl)cc(OC)c1OC` returned a 50% effective concentration (EC50) in data set [3] of more than 100 µM. In addition, the Activity in data set [6] is recorded as 10%. The same molecule returned a half-maximal inhibitory concentration (IC50) in data set [1] of more than 100 µM.
